From PubChem
CSN deneddyl inh – inhibitors of human CSN-mediated cullin deneddylation; Q92905; Purified CSN, SCF-Nedd8-OG deneddylation, fluorescence polarization; inhibition, % at 12.5 µM; 360,000 compounds, 0.38% hits;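 active = pattern-corrected inhibition above about 35%, with an unprinted fluorescence ratio check between 0.5 and 1.5, limit read from the data, passing the limit was not always enough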;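 also: 0% = enzyme with substrate and 100% = substrate without enzyme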
Target sequence (Q92905 whole entry, looked up, one chain of several): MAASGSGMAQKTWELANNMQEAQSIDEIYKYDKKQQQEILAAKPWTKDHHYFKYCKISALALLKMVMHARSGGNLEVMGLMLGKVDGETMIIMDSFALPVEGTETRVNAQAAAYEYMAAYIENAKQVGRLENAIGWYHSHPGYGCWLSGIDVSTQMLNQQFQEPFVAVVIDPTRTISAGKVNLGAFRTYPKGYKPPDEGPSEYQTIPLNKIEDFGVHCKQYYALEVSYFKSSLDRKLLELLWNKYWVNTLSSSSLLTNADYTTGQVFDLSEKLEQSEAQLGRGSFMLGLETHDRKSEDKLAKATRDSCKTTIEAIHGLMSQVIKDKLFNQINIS
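Assay system: purified human Csn5 enzyme expressed in HEK293T cells; measure: % inhibition; also added: SCFSkp2-Nedd8OG substrate at 10 nM final; technique: fluorescence polarization; times: reaction 90 min, room temperature; medium: Tris buffer pH 7.5, NaCl, DTT, Tween-20, trehalose, ovalbumin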
Rpn11 inh – Rpn11 (human) deubiquitinase inhibition; human 26S proteasome, Ub4-pepOG fluorescence polarization; 20S core pre-blocked with epoxomicin; AID 588493; 360,000 compounds, 0.59% hits; calls only at 20 µM; O00487;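 active = inhibition at 20 µM, scaled to each plate's controls, above about 33%, limit read from the data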
PKA-R1A activ – activators of PKA-R1A complex. 340,000 compounds, 0.083% hits. P00514+P68181. activation, % at 11.4 µM. AID 504707. PKA-R1A dissociation, Cy5-IP20 fluorescence polarization; scaled: DMSO 0%, 113 µM cGMP 100%;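 active = percent activation above the mean of all tested compounds plus 3 SD, cut at about 19% in these data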;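 also: higher means more PKAc released from R1A so a rise in polarization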
PKA-R2B act – activates the human PKA-R2B holoenzyme complex; PKA-R2B holoenzyme dissociation, Cy5-IP20 fluorescence polarization; R2B truncated from residue 108, S112A mutant; 0% DMSO only, 100% 113 µM cGMP; activation, % at 11.4 µM; 340,000 compounds, 0.079% hits;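 active = activation above a cutoff set at the mean over all compounds plus 3 SD, cut at about 18% in these data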;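 also: higher means more holoenzyme dissociation and a rise in polarization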
HNF4A DNA FP – change in binding of human HNF4 alpha to DNA; 360,000 compounds, 0.3% hits; P41235; activity change, % at 10 µM; HNF4a-FITC DNA binding, fluorescence polarization, 1 h; in the data active = activity change above about 30%, passing the limit was not always enough
TPT1 inhibitor – C. albicans TPT1 enzyme inhibition | recombinant caTPT1, FP RNA substrate dephosphorylation | inhibition, % at 5 µM | 300,000 compounds, 0.81% hits | AID 1962;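 active = inhibition above the mean of all tested compounds plus 3 SD, set per screening campaign, cut at about 24% in these data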;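 also: plate controls were DMSO alone for no effect and ferristatin control at 100 nM for full effect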
* marks the source's active call; other numbers are inactive results; i = inactive; nt = no result given; + = active, no number. An excerpt weighted towards active compounds, which were near 1.6% of everything screened.

SMILES | CSN deneddyl inh | Rpn11 inh | PKA-R1A activ | PKA-R2B act | HNF4A DNA FP | TPT1 inhibitor
O=C(O)c1cc(O)c2c(c1)[C@H]([C@H]1c3cc(C(=O)O)cc(O)c3C(=O)c3c(O[C@@H]4O[C@H](CO)[C@@H](O)[C@H](O)[C@H]4O)cccc31)c1cccc(OC3O[C@H](CO)[C@@H](O)[C@H](O)[C@H]3O)c1C2=O (stereo partly specified) | -1 | i | 18 | 10 | -90 | 75*
COc1cc(C(=O)NC(=S)NCc2ccncc2)cc(OC)c1OC | -2 | i | -5 | 2 | 3 | nt
Cc1sc(NC(=S)NC(=O)c2ccccc2)c(C#N)c1C | 0 | i | 8 | 0 | -1 | 2
Fc1ccc2nc(N3CCCC3)sc2c1 | -6 | i | -4 | -14 | 34* | -1
CCOc1ccc(CCNC(=O)c2cccc(S(=O)(=O)N3CCN(C(C)=O)CC3)c2)cc1OCC | -1 | i | 6 | 3 | 0 | 0
Nc1cc2nc3ccccc3oc-2cc1=O | 13 | + | -10 | -4 | 4 | 24
CN1CCN(S(=O)(=O)c2cccc(C(=O)Oc3ccccc3Cl)c2)CC1 | 1 | i | 4 | 8 | 4 | -1
C=CCN1C(=O)/C(=C/c2ccc(OC(C)=O)c(OCC)c2[N+](=O)[O-])SC1=S | 35 | + | -6 | -4 | 35 | nt
Cc1cccn2cc(-c3ccc(NC(=O)Cc4ccccc4)cc3)nc12 | 13 | i | -6 | 3 | 40* | 4
CCC(=O)N1CCN(c2nc(-c3ccccc3)c3c(c2C#N)CCCC3)CC1 | 1 | i | -10 | -1 | -8 | -1
O=C(O)CSc1ccn(Cc2ccccc2)c1 | -5 | i | 0 | 6 | 1 | nt
CCn1c(CNC(=O)COc2ccc(C(C)C)cc2)nnc1SCC(=O)NC1CCCCC1C (stereo unspecified) | 70* | i | 0 | 2 | 3 | -3
O=c1oc(/C=C/c2ccco2)nc2sc3c(c12)CCC3 | 42* | i | 3 | 3 | -11 | 0
CCCCCNC(=O)C(c1cccc2ccccc12)n1c(=O)c(-c2ccco2)nc2ccccc21 (stereo unspecified) | 33 | nt | nt | nt | 40* | nt
COc1cccc(C(=O)NC2CC3CCCC(C2)N3CC(=O)Nc2ccc(N(C)C)cc2)c1 (stereo unspecified) | 5 | i | 14 | -7 | -2 | -2
N#CCCn1cc(/C=N/NC(N)=S)c(-c2ccccc2)n1 | 107* | i | -3 | 2 | -3 | 1
CC(C)CCN1CC(=O)N2[C@@H](Cc3c([nH]c4ccccc34)C2(C)C)C1=O | 0 | i | 8 | -7 | -1 | nt
C#CCN1C(=O)S/C(=C\c2cc3c(cc2OC)OCO3)C1=O | 50* | nt | -5 | -6 | 56 | 9
Cc1cc2cc(CN(C(=O)C3CC3)C3CCCC3)c3nnnn3c2cc1C | -4 | i | -3 | -2 | 7 | -2
O=C(NC1CC(=O)N(c2ccccc2)C1)N1CCN(C(=O)c2ccco2)CC1 (stereo unspecified) | -6 | i | 2 | -7 | -8 | 2
O=C(NNC(=O)c1ccccn1)c1ccc(OC(F)F)cc1 | -6 | i | -9 | 9 | 3 | nt
Cc1c(C(=O)Nc2cccnc2)oc2ccc(Br)cc12 | 3 | i | -1 | -10 | 1 | 0
Cc1ccc(CNC(=O)Cn2cnc(C(=O)Nc3ccc(C)c(C)c3)n2)o1 | 0 | i | 6 | 0 | 0 | nt
CCc1ccccc1NC(=O)CN1CCN(C(=O)CNC(=O)Cc2cccc3ccccc23)CC1 | 4 | i | 3 | -2 | 34* | nt
Cc1ccccc1OCC(=O)Nc1ccccc1N1CCC(C)CC1 | -9 | i | 2 | -1 | -1 | -4
